Key:
Rattus norvegicus = experiment: Unbound Cmax in rat plasma at 1 mg/kg, po administered as single dose; format: ADME, organism-based; conditions: in vivo
In short: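 Rats (3/sex/dose) dosed orally once, 1 or 5 mg/kg as a 0.5% methylcellulose suspension.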

[1] = biological target: T1, Muscarinic acetylcholine receptor M1 (Homo sapiens, UniProt P11229); experiment: Ratio of positive allosteric modulation of human muscarinic acetylcholine receptor M1 expressed in CHO cells assessed as increase in acetylcholine-induced beta-arrestin recruitment by measuring functional co-operativity with acetylcholine to Kb for human muscarinic acetylcholine receptor M1 expressed in CHO cells assessed as increase in beta-arrestin recruitment; format: ADME, cell-based
T1 sequence (P11229 whole entry): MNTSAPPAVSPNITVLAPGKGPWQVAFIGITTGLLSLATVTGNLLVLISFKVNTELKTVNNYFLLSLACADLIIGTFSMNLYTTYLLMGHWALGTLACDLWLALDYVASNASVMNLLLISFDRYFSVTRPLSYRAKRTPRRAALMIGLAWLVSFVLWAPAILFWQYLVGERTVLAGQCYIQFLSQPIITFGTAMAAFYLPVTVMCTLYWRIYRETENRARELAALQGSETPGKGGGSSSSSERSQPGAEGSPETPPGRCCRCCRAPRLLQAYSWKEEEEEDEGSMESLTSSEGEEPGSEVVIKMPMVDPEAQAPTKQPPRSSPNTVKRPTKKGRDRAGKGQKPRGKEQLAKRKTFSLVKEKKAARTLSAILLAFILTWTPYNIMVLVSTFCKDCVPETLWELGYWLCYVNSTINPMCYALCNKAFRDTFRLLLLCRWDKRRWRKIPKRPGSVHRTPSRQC

Canis familiaris [2] = experiment: Unbound Cmax in dog plasma at 5 mg/kg, po administered as single dose using spray dried dispersion formulation; format: ADME, organism-based, Canis lupus familiaris; conditions: in vivo
Canis familiaris [3] = experiment: Toxicity in dog assessed as unbound Cmax in brain required to show convulsions at 15 mg/kg, po administered as single dose using spray dried dispersion formulation; format: organism-based, Canis lupus familiaris; conditions: in vivo
Canis familiaris [4] = experiment: Cholinergic toxicity in dog assessed as increased activity at 15 mg/kg, po administered as single dose using spray dried dispersion formulation after 1 hr; format: organism-based, Canis lupus familiaris; conditions: in vivo
In short: (§1)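 Dog single oral dose escalation: 1/sex at 5 mg/kg for each formulation; 1 female at 15 mg/kg. Spray-dried dispersion: 23% drug loading with 0.5% methylcellulose and 100 mM citrate buffer. Clinical signs timed in approximate hours postdose; unbound plasma Cmax.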

Brain [5] = experiment: Unbound brain concentration in amphetamine-induced hyperlocomotion C57BL/6 mouse at 0.3 mg/kg, sc measured after 1 hr by LC-MS/MS analysis; format: ADME, organism-based; conditions: in vivo
In short: (§2)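 Satellite group of C57BL/6 mice from the amphetamine-stimulated locomotor study, N = 2/dose at 0.32, 1 and 3.2 mg/kg. Dosed sc as a solution in 10/90 Cremophor/water. Unbound plasma and brain concentrations measured at T = 1 h.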

[6] = Ratio of unbound Cmax in rat brain assessed as convulsions at 45 mg/kg, po administered as single dose to unbound brain concentration for agonist activity at muscarinic acetylcholine receptor M1 in C57BL/6 mouse assessed as required to show 2 fold increase in IP1 accumulation in striatum at 1 to 10 mg/kg, sc; format: organism-based
[7] = biological target: Dual 3',5'-cyclic-AMP and -GMP phosphodiesterase 11A (Homo sapiens, UniProt Q9HCR9); experiment: Inhibition of PDE11A4 (unknown origin)
Chain of Dual 3',5'-cyclic-AMP and -GMP phosphodiesterase 11A (Q9HCR9 whole entry): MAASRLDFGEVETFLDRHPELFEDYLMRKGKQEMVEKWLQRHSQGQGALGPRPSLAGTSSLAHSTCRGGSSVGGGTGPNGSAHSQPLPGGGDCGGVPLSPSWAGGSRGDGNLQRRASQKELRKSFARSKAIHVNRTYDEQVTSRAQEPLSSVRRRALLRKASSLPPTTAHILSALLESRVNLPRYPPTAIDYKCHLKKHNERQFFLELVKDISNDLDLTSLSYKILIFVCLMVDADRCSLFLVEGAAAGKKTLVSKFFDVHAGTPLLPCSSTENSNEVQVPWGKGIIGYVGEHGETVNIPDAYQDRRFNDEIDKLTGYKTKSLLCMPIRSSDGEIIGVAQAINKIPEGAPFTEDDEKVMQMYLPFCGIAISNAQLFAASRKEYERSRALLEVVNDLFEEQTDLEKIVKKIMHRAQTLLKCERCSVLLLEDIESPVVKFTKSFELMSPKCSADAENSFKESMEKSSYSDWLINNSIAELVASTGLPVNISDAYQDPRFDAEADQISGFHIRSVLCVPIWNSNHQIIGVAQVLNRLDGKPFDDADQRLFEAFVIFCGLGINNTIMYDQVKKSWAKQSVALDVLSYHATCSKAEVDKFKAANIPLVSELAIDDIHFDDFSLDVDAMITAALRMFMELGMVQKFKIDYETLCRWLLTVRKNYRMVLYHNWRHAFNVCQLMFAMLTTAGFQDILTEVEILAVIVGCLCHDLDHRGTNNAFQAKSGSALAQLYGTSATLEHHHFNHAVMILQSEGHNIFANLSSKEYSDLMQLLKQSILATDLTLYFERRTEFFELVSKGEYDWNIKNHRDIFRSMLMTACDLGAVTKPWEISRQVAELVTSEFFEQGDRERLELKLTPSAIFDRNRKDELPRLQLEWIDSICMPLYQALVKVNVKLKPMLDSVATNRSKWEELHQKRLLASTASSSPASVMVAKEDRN

Brain [8] = experiment: Unbound brain concentration in scopolamine-induced memory impairment Wistar rat model at 1 mg/kg, sc measured after 1.25 hrs by LC-MS/MS analysis; format: ADME, organism-based; conditions: in vivo
[9] = Ratio of unbound AUC in dog brain to plasma at 0.5 mg/kg, po or 0.1 mg/kg, iv administered as single bolus dose; format: ADME, organism-based, Canis lupus familiaris
Canis familiaris [10] = experiment: Cholinergic toxicity in dog assessed as emesis at 5 mg/kg, po administered as single dose using spray dried dispersion formulation after 1 to 4 hrs; format: organism-based, Canis lupus familiaris; conditions: in vivo; in short: as §1
[11] = biological target: T1, Muscarinic acetylcholine receptor M1; experiment: Displacement of [3H]PT-1284 human muscarinic acetylcholine receptor M1 expressed in CHO cell membranes after 90 mins scintillation counting method
[12] = biological target: T1, Muscarinic acetylcholine receptor M1; experiment: Ratio of intrinsic activity at human muscarinic acetylcholine receptor M1 expressed in CHO cells by beta-arrestin recruitment assay to intrinsic activity at human muscarinic acetylcholine receptor M1 expressed in CHO cells assessed as increase in calcium mobilization; format: ADME, cell-based
[13] = biological target: T1, Muscarinic acetylcholine receptor M1; experiment: Agonist activity at human muscarinic acetylcholine receptor M1 expressed in CHO cells assessed as increase in calcium mobilization at 13 uM incubated for 10 mins by Fluo-8-AM dye based FLIPR assay relative to control; format: cell-based; conditions: read-out: %max
Plasma = experiment: Unbound plasma concentration in amphetamine-induced hyperlocomotion C57BL/6 mouse at 0.3 mg/kg, sc measured after 1 hr by LC-MS/MS analysis; format: ADME, organism-based; conditions: in vivo; in short: as §2
Canis familiaris [14] = experiment: Toxicity in dog assessed as vocalization at 15 mg/kg, po administered as single dose using spray dried dispersion formulation after 1 hr; format: organism-based, Canis lupus familiaris; conditions: in vivo
[15] = Unbound plasma concentration in rat at 2 mg/kg, po or 0.5 mg/kg, iv administered as single bolus dose; format: ADME, organism-based
In short: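 Rat PK: IV bolus given as a solution, 0.5 mg/kg in 20% HPBCD; oral dose given as a suspension, 2 mg/kg in 0.5% methylcellulose. Fraction unbound in plasma determined.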

[16] = Oral bioavailability in dog at 0.5 mg/kg administered as single dose; format: ADME, organism-based, Canis lupus familiaris; conditions: in vivo
Canis familiaris [17] = experiment: Cholinergic toxicity in dog assessed as watery stool at 5 mg/kg, po administered as single dose using shydroxypropyl cellulose/docusate sodium formulation after 0.5 to 1.3 hrs; format: organism-based, Canis lupus familiaris; conditions: in vivo
In short: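 Single-dose oral dose-escalation study, 1 dog/sex/dose. The 5 mg/kg dose was given as a nanosuspension in hydroxypropyl cellulose SL with 0.05% docusate sodium in purified water. Cholinergic clinical signs were recorded at approximate hours postdose, alongside unbound plasma Cmax.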

[18] = biological target: T2, Muscarinic acetylcholine receptor M5 (Homo sapiens, UniProt P08912); experiment: Agonist activity at human muscarinic acetylcholine receptor M5 expressed in CHO cells assessed as increase in calcium mobilization incubated for 10 mins by Fluo-8-AM dye based FLIPR assay; format: cell-based
T2 sequence (P08912 whole entry): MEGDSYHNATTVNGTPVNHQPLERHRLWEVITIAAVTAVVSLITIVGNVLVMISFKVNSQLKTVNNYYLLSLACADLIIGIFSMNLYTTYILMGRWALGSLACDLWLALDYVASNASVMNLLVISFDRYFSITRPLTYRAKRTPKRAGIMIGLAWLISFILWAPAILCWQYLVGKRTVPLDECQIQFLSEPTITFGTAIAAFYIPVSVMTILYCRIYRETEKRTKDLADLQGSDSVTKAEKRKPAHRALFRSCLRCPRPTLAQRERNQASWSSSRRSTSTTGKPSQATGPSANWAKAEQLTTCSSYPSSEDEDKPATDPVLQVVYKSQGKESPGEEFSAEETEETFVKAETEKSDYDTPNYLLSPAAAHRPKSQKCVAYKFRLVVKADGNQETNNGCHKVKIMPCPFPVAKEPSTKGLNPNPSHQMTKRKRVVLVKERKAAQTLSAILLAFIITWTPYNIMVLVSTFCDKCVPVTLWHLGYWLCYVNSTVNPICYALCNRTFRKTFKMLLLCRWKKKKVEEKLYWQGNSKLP
In short: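 Recombinant functional human M2–M5 assays, each run in agonist and PAM modes at concentrations up to 10 μM.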

[19] = Ratio of unbound AUC in iv or po dosed mouse brain to plasma; format: ADME, organism-based
Canis familiaris [20] = experiment: Cholinergic toxicity in dog assessed as circling behaviour at 5 mg/kg, po administered as single dose using spray dried dispersion formulation after 4.3 hrs; format: organism-based, Canis lupus familiaris; conditions: in vivo; in short: as §1

SMILES: Cc1cc2c(cc1Cc1ccc(-c3cocn3)cc1)C(=O)N([C@H]1CCOC[C@@H]1O)C2
- fCmax (Rattus norvegicus): 73 nM
- Ratio [1]: 100
- fCmax (Canis familiaris [2]): 446 nM
- fCmax (Canis familiaris [3]): 320 nM
- Activity (Canis familiaris [4]): Toxic
- Drug uptake(free) (Brain [5]): 3.8 nM
- selectivity ratio [6]: 20
- IC50 [7]: 5.06 µM
- Drug uptake(free) (Brain [8]): 13 nM
- Kp uu [9]: 0.3
- Activity (Canis familiaris [10]): Toxic
- Ki [11]: 0.016 µM
- Ratio [12]: 1.4
- Emax at 13 µM [13]: 23%
- Cp(f) (Plasma): 7.3 nM
- Activity (Canis familiaris [14]): Toxic
- fraction unbound [15]: 0.035
- bioavailability [16]: 65%
- Activity (Canis familiaris [17]): Toxic
- EC50 [18]: > 10 µM
- Kp uu [19]: 0.3
- Activity (Canis familiaris [20]): Toxic

— ChEMBL document CHEMBL4017487, “Design and Synthesis of γ- and δ-Lactam M1 Positive Allosteric Modulators (PAMs): Convulsion and Cholinergic Toxicity of an M1-Selective PAM with Weak Agonist Activity” (J Med Chem, 2017)
